PGC1a acetyl up: raises PGC1a acetylation signal in U2OS cells | 350,000 compounds, 0.21% hits | activation, % at 15.6 µM | U2OS PGC1a acetylation AlphaScreen, overnight;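 active = every replicate reaching activation of at least 50%, whatever the mean replicate activation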;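 also: hits raise the AlphaScreen acetylation signal above neutral controls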
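detection = AlphaScreen lysate read | assay system = U2OS cells expressing flag-PGC1a plus GCN5 | input = 7000 cells/well | dosing = one concentration | times = compound overnight at 37 °C, each detection step 1 h RT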
Numbers stand for hits. The entries come from a sample that favours hits as a whole.

How did O=C(Cn1ncc(Cl)c(Cl)c1=O)NCC1CCCCC1 do in these assays?
PGC1a acetyl up: 151

How did O=C(CC1SC(=NCc2ccccc2)NC1=O)Nc1ccccc1 (configuration not stated) do in these assays?
PGC1a acetyl up: 98.6

Results for CN(C)C(=O)c1ccc(-c2ccc([C@@H]3[C@H]4CN(C(=O)CC5CC5)CC(=O)N4[C@H]3CO)cc2)cc1 ?
PGC1a acetyl up: inactive

Results for CCOC(=O)/C(C#N)=N/Nc1ccc(S(=O)(=O)Nc2cc(OC)nc(OC)n2)cc1 ?
PGC1a acetyl up: inactive

How did CCOC(=O)c1c(NC(=O)c2c(Br)cnn2CC)sc(C)c1C do in these assays?
PGC1a acetyl up: 83

What do the screens show for `c1ccc(N2CCN(c3ccccc3)C2c2ccncc2)cc1`?
PGC1a acetyl up: inactive

How did O=C(Nc1ccccc1-c1ccccc1)NC1CC2CCCC(C1)N2Cc1ccc(F)cc1 (configuration not stated) do in these assays?
PGC1a acetyl up: inactive

Results for N#Cc1sc2nccc(Nc3ccccc3)c2c1N ?
PGC1a acetyl up: inactive

Results for CCCOc1ccc(/C=C/C(=O)O)cc1OC ?
PGC1a acetyl up: inactive

How did CC1(C(=O)Nc2cccc(C#N)c2)CCN1C(=O)CCc1ccccc1 (configuration not stated) do in these assays?
PGC1a acetyl up: inactive

What do the screens show for `Cc1ccc(NCC(=O)N/N=C\C(Br)=C\c2ccccc2)cc1`?
PGC1a acetyl up: 145.3

Results for O=C(Nc1cccc(Cl)c1)Nc1ccc2c(c1)OCO2 ?
PGC1a acetyl up: inactive

Results for Cc1nc(SCC(=O)OCc2ccccc2)c(C#N)c(-c2ccccc2)c1C(=O)Nc1ccccc1 ?
PGC1a acetyl up: 57

Results for CC(=O)c1cccc(-c2ccnc3c2CC(C(=O)NCc2ccco2)O3)c1 (configuration not stated) ?
PGC1a acetyl up: 52

What do the screens show for `O=C(COC(=O)c1ccco1)NCc1ccc2c(c1)OCO2`?
PGC1a acetyl up: inactive

How did O=C(O)c1ccccc1C(=O)N1CCN(C(=O)c2ccccc2Cl)CC1 do in these assays?
PGC1a acetyl up: inactive

Results for Cc1ccc(C(=O)NNC(=O)c2cccc(Br)c2)cc1 ?
PGC1a acetyl up: inactive

Results for O=[N+]([O-])c1cc(-c2ncccn2)c([N+](=O)[O-])s1 ?
PGC1a acetyl up: inactive

Results for C#CC(CC)(CC)NC(=O)c1ccc(Br)s1 ?
PGC1a acetyl up: inactive

How did Cc1ccc2nc(C)cc(OCC(=O)O)c2c1 do in these assays?
PGC1a acetyl up: 59.0

What do the screens show for `C[C@@H]1CN([C@H](C)CO)C(=O)c2cc(C#Cc3cccc(F)c3)cnc2O[C@H]1CN(C)CC1CCCC1`?
PGC1a acetyl up: 58.1

How did O=C(Nc1ccc(F)cc1F)N1CCCN(c2ccc([N+](=O)[O-])cn2)CC1 do in these assays?
PGC1a acetyl up: 94.1

What do the screens show for `CCN(CC)CCNC(=O)c1ccc2c(c1NCCO)C(=O)c1ccccc1C2=O`?
PGC1a acetyl up: inactive

Results for Cc1ccc(S(=O)(=O)C(NC(=O)c2ccccc2)=C(Cl)Cl)cc1 ?
PGC1a acetyl up: 59.7

How did Cc1cc2cc3c(cc2nc1SCC(=O)OC(C)C)OCCO3 do in these assays?
PGC1a acetyl up: 95

What do the screens show for `C/C=C(/C)C(=O)O[C@@H]1c2cc(OC)c(OC)c(OC)c2-c2c(cc3c(c2OC)OCO3)C[C@H](C)[C@]1(C)O`?
PGC1a acetyl up: 167.1

What do the screens show for `N#C/C(=C/c1ccc(OCc2ccc(C(=O)O)cc2)c(Br)c1)c1cccc(F)c1`?
PGC1a acetyl up: inactive

Results for CC(C)(C)c1ccc(C(=O)NCCN2CCOCC2)cc1 ?
PGC1a acetyl up: inactive

Results for CCOc1ccc(N2C(=O)CC(Cc3ccc(Br)cc3)C2=O)cc1 (configuration not stated) ?
PGC1a acetyl up: inactive

What do the screens show for `O=C(CCl)NCc1cc(-c2ccc(Cl)cc2)no1`?
PGC1a acetyl up: 51.9

What do the screens show for `CCN(CC)c1ccc(NC(=O)c2ccc(NC(=O)C3CCCO3)cc2)c(C)c1` (configuration not stated)?
PGC1a acetyl up: 53.5

How did Cc1ccc(NC(=O)Cn2ncc(Cl)c(Cl)c2=O)cc1S(=O)(=O)N1CCCCC1 do in these assays?
PGC1a acetyl up: 90

What do the screens show for `C#CCN(C[C@@H]1[C@@H](OC(=O)Nc2cccs2)[C@@H](OC(=O)Nc2cccs2)Cn2c(=O)ccc(=O)n21)S(=O)(=O)c1ccc(C)cc1`?
PGC1a acetyl up: inactive

Results for Cc1ccc(-c2c(C#N)c(N)n(-c3ccccc3)c(=O)c2C#N)cc1 ?
PGC1a acetyl up: 65.7

Results for COc1ccccc1CNS(=O)(=O)c1cc(C)ccc1OC ?
PGC1a acetyl up: inactive

Results for C[C@@H]1CCCCO[C@@H](CN(C)C)[C@@H](C)CN([C@H](C)CO)C(=O)c2cc(NS(=O)(=O)c3ccc(Cl)cc3)ccc2O1 ?
PGC1a acetyl up: inactive

Results for Clc1ccccc1CN(Cc1ccco1)Cc1nnnn1C1CCCC1 ?
PGC1a acetyl up: 132

What do the screens show for `COc1cc2cc(C)c3nnc(SCC(=O)Nc4cc(C)on4)n3c2cc1OC`?
PGC1a acetyl up: inactive

What do the screens show for `COc1ccccc1-c1ccc(C2[C@@H]3CN(S(=O)(=O)c4ccc(C)cc4)C[C@H]2N3)cc1` (some centres not stated)?
PGC1a acetyl up: 94.8

What do the screens show for `CCCn1c(-c2ccccc2)cc(SC)c(C#N)c1=O`?
PGC1a acetyl up: inactive

What do the screens show for `CC1=C(C(N)=O)C(c2ccccc2)n2nc(-c3ccncc3)nc2N1` (configuration not stated)?
PGC1a acetyl up: 59.8

Results for COc1ccc(NC(=O)C2(C)Cc3c(-c4cccc(NC(C)=O)c4)ccnc3O2)cn1 (configuration not stated) ?
PGC1a acetyl up: 58

Results for CCS(=O)(=O)c1ccc2oc(Nc3ccccc3Br)nc2c1 ?
PGC1a acetyl up: inactive

How did CCOc1ccc(S(N)(=O)=O)cc1-c1nc2c(C(C)(C)C)nn(C)c2c(=O)[nH]1 do in these assays?
PGC1a acetyl up: inactive

Results for C=CCN=C1S/C(=C/c2ccc([N+](=O)[O-])cc2)C(=O)N1CC=C ?
PGC1a acetyl up: inactive

Results for Cc1noc(C)c1CSc1nnc(-c2cccnc2)n1C1CCCCC1C (configuration not stated) ?
PGC1a acetyl up: inactive

What do the screens show for `O=C(c1ccco1)N1CCN(c2ncnc3scc(-c4cccs4)c23)CC1`?
PGC1a acetyl up: inactive

Results for CCOC(=O)c1ccc(NC(=O)Nc2ccc(F)cc2)cc1 ?
PGC1a acetyl up: inactive

How did CCn1c2ccccc2c2cc(/C=N/n3c(-c4cc(C)[nH]n4)n[nH]c3=S)ccc21 do in these assays?
PGC1a acetyl up: inactive

How did C#CCN(C[C@@H]1[C@@H](OC(=O)NCc2ccccc2F)[C@@H](OC(=O)NCc2ccccc2F)Cn2c(=O)ccc(=O)n21)S(=O)(=O)c1ccc(C)cc1 do in these assays?
PGC1a acetyl up: inactive

How did COc1ccc(C2c3c(oc4ccccc4c3=O)C(=O)N2CCN2CCOCC2)cc1OC (configuration not stated) do in these assays?
PGC1a acetyl up: inactive

Results for CC(=O)Nc1cccc(-c2ccnc3c2CC(C)(C(=O)Nc2ccc4c(c2)OCO4)O3)c1 (configuration not stated) ?
PGC1a acetyl up: 70

How did C[C@H]1CN([C@@H](C)CO)C(=O)c2cc(-c3cncnc3)cnc2O[C@@H]1CN(C)C(=O)c1cccc(F)c1 do in these assays?
PGC1a acetyl up: inactive

What do the screens show for `C[C@H]1CN([C@@H](C)CO)C(=O)c2cc(C#Cc3ccccc3)cnc2O[C@@H]1CN(C)C(=O)c1ccccc1F`?
PGC1a acetyl up: inactive

What do the screens show for `CCn1c2ccccc2c2cc(/C=N/NC(=O)c3ccccc3)ccc21`?
PGC1a acetyl up: inactive

How did C=CCn1c(C)cc(C(=O)Cn2ncc(Cl)c(Cl)c2=O)c1C do in these assays?
PGC1a acetyl up: inactive

What do the screens show for `Nc1ccccc1-c1ccn[nH]1`?
PGC1a acetyl up: inactive

What do the screens show for `Cc1ccc(Sc2ncnc3onc(C)c23)c(C)c1`?
PGC1a acetyl up: inactive

What do the screens show for `Cn1nc(-c2ccccc2F)c2cc(C(=O)N3CCN(C(=O)c4ccco4)CC3)sc21`?
PGC1a acetyl up: 81.9

High-throughput results: PubChem, Broad Institute
